Data: ChEMBL document CHEMBL1629579, “Correlating echinocandin MIC and kinetic inhibition of fks1 mutant glucan synthases for Candida albicans: implications for interpretive breakpoints” (Antimicrob Agents Chemother, 2009)
≈ marks a conversion by molar mass, not a printed value. Numbered stars: 1 amine (or outer) side, 2 acyl side, 3 side chain; on linkers, the order of the positions; unused ones are H or OH. Bridge positions count the residues as written; N and C are the ends. Square brackets hold non-standard residues; d marks the D form. Peptide text beside a SMILES is read from it. * marks the point of attachment. hTyr(3S-OH,4S-OH,3'-OSO3H) = N[C@H](C(=O)O)[C@H](O)[C@@H](O)c1ccc(O)c(OS(=O)(=O)O)c1; Orn(4R-OH,5R-OH) = O=C([C@H](C[C@@H](O)[C@@H](O)N[*:3])N[*:1])[*:2]; Pro(3S-OH,4S-Me) = C[C@H]1CN[C@H](C(=O)O)[C@H]1O; X1 = CCCCCOc1ccc(-c2cc(-c3ccc(C(=O)*)cc3)no2)cc1; Gln(3R-OH) = NC(=O)C[C@@H](O)[C@H](N)C(=O)O; Hyp = O=C(O)[C@@H]1C[C@@H](O)CN1

Experiments:
Candida albicans [1] = experiment: Antimicrobial activity against Candida albicans SC5314 by M27-A3 method in presence of 50% human serum; type: functional
How it was run: (§1)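 Broth microdilution per CLSI M27-A3 in RPMI 1640, done in triplicate on three separate days. Each strain was tested with and without 50% human serum. C. krusei ATCC 6258 and C. parapsilosis ATCC 22019 served as QC strains. Arithmetic means are reported, and geometric means were used for comparison.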

Candida albicans [2] = experiment: Antimicrobial activity against Candida albicans 36082 by M27-A3 method; type: functional
How it was run: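 Broth microdilution per CLSI M27-A3 in RPMI 1640, with and without 50% human serum, in triplicate. C. krusei ATCC 6258 and C. parapsilosis ATCC 22019 served as quality-control strains. MIC reported as arithmetic mean of three repetitions on separate days.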

Candida albicans [3] = experiment: Antimicrobial activity against Candida albicans 36082 by M27-A3 method in presence of 50% human serum; type: functional; how it was run: as §1
Candida albicans [4] = experiment: Antimicrobial activity against Candida albicans 90028 by M27-A3 method in presence of 50% human serum; type: functional; how it was run: as §1
Candida albicans [5] = experiment: Antimicrobial activity against Candida albicans 119 harboring FKS1 T1921C mutant gene and FKS1 hotspot1 F641L mutant gene by M27-A3 method; type: functional; how it was run: as §1
Candida albicans [6] = experiment: Antimicrobial activity against Candida albicans 2762 harboring FKS1 T1922C mutant gene and FKS1 hotspot1 F641S mutant gene by M27-A3 method; type: functional; how it was run: as §1
Candida albicans [7] = experiment: Antimicrobial activity against Candida albicans 205 harboring FKS1 T1933C mutant gene and FKS1 hotspot1 S645P mutant gene by M27-A3 method in presence of 50% human serum; type: functional; how it was run: as §1
Candida albicans [8] = experiment: Antimicrobial activity against Candida albicans 89 harboring FKS1 C1934A mutant gene and FKS1 hotspot1 S645Y mutant gene by M27-A3 method; type: functional; how it was run: as §1
Candida albicans [9] = experiment: Antimicrobial activity against Candida albicans 85 harboring FKS1 C1934T mutant gene and FKS1 hotspot1 S645F mutant gene by M27-A3 method; type: functional; how it was run: as §1
Candida albicans [10] = experiment: Antimicrobial activity against Candida albicans 149 harboring FKS1 G1942T mutant gene and FKS1 hotspot1 D648Y mutant gene by M27-A3 method; type: functional; how it was run: as §1
Candida albicans [11] = experiment: Antimicrobial activity against Candida albicans 122 harboring FKS1 C1946A mutant gene and FKS1 hotspot1 P649H mutant gene by M27-A3 method in presence of 50% human serum; type: functional; how it was run: as §1
Candida albicans [12] = experiment: Antimicrobial activity against Candida albicans 121 harboring FKS1 G4082A mutant gene and FKS1 hotspot2 R1361H mutant gene by M27-A3 method in presence of 50% human serum; type: functional; how it was run: as §1
Candida albicans [13] = experiment: Antimicrobial activity against Candida albicans 194 harboring FKS1 C1934T/G4082R mutant gene and FKS1 hotspot1 S645F mutant gene and FKS1 hotspot2 R1361R/H mutant gene by M27-A3 method in presence of 50% human serum; type: functional; how it was run: as §1
Candida albicans [14] = experiment: Antimicrobial activity against Candida albicans 90 harboring FKS1 G4082R mutant gene and FKS1 hotspot2 R1361R/H mutant gene by M27-A3 method in presence of 50% human serum; type: functional; how it was run: as §1
Candida albicans [15] = experiment: Antimicrobial activity against Candida albicans A15 harboring FKS1 T1933Y mutant gene and FKS1 hotspot1 S645S/P mutant gene by M27-A3 method; type: functional; how it was run: as §1
[16] = Inhibition of Candida albicans 90028 1,3-beta-D-glucan synthase subunit FKS1p
How it was run: (§2)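 Enzyme is product-entrapped 1,3-β-D-glucan synthase, enriched from membranes of each strain grown at 37°C with shaking in YPD broth to early stationary phase. Filtration polymerization assay uses [3H]UDPG, started by adding enzyme and run 60 min at 25°C. Echinocandins are added as serial dilutions, with 1% DMSO controls for anidulafungin. IC50 is from a variable-slope sigmoidal fit; values are triplicate arithmetic means.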

[17] = Inhibition of Candida albicans 119 1,3-beta-D-glucan synthase subunit FKS1p T1921C mutant
How it was run: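 Product-entrapped glucan synthase from YPD-grown cells (37°C, early stationary phase) in a filtration polymerization assay with [3H]UDPG. Echinocandin serial dilutions were added, with 1% DMSO in controls for anidulafungin. Reactions were started with enzyme, run 60 min at 25°C and stopped on ice. IC50 came from a variable-slope sigmoidal fit, in triplicate.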

[18] = Inhibition of Candida albicans 85 1,3-beta-D-glucan synthase subunit FKS1p C1934T mutant; how it was run: as §2
[19] = Inhibition of Candida albicans 149 1,3-beta-D-glucan synthase subunit FKS1p G1942T mutant; how it was run: as §2
[20] = Inhibition of Candida albicans 121 1,3-beta-D-glucan synthase subunit FKS1p G4082A mutant; how it was run: as §2
[21] = Inhibition of Candida albicans 194 1,3-beta-D-glucan synthase subunit FKS1p C1934T/G4082R mutant; how it was run: as §2
Candida albicans SC5314 = experiment: Activity at Candida albicans SC5314 1,3-beta-D-glucan synthase subunit FKS1p
How it was run: (§3)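 Glucan synthase from cells grown at 37°C with vigorous shaking to early stationary phase in YPD. Membrane enzyme enriched by product entrapment. Serial echinocandin dilutions; ANF controls held 1% DMSO. Reaction started by adding enzyme, run 60 min at 25°C in a filtration polymerization assay, stopped on ice. IC50 from a variable-slope sigmoidal fit; means of three repetitions on separate days.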

Candida albicans [22] = experiment: Activity at Candida albicans 1002 1,3-beta-D-glucan synthase subunit FKS1p; how it was run: as §3
Candida albicans [23] = experiment: Activity at Candida albicans 2762 1,3-beta-D-glucan synthase subunit FKS1p T1922C mutant
How it was run: (§4)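 Product-entrapped 1,3-β-D-glucan synthase from cells grown in YPD at 37°C to early stationary phase. Wells held 50 mM HEPES pH 7.5, 10% glycerol, 1.5 mg/ml BSA, 25 mM KF, 1 mM EDTA, 25 μM GTP-γ-S, 1 μg enzyme and [3H]UDPG (0.015–2 mM). Reactions ran 60 min at 25°C. Vmax and Km came from Lineweaver-Burke plots, in triplicate.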

Candida albicans [24] = experiment: Activity at Candida albicans 205 1,3-beta-D-glucan synthase subunit FKS1p T1933C mutant; how it was run: as §4
Candida albicans [25] = experiment: Activity at Candida albicans 85 1,3-beta-D-glucan synthase subunit FKS1p C1934T mutant; how it was run: as §4
Candida albicans [26] = experiment: Activity at Candida albicans 149 1,3-beta-D-glucan synthase subunit FKS1p G1942T mutant; how it was run: as §4
Candida albicans [27] = experiment: Activity at Candida albicans 122 1,3-beta-D-glucan synthase subunit FKS1p C1946A mutant; how it was run: as §4
Candida albicans [28] = experiment: Activity at Candida albicans 90 1,3-beta-D-glucan synthase subunit FKS1p G4082R mutant; how it was run: as §4
Candida albicans [29] = experiment: Activity at Candida albicans A15-10 1,3-beta-D-glucan synthase subunit FKS1p T1933C mutant

## CCCCCOc1ccc(-c2cc(-c3ccc(C(=O)N[C@H]4C[C@@H](O)[C@@H](O)NC(=O)[C@@H]5[C@@H](O)[C@@H](C)CN5C(=O)[C@H]([C@H](O)CC(N)=O)NC(=O)[C@H]([C@H](O)[C@@H](O)c5ccc(O)c(OS(=O)(=O)O)c5)NC(=O)[C@@H]5C[C@@H](O)CN5C(=O)[C@H]([C@@H](C)O)NC4=O)cc3)no2)cc1 [MICAFUNGIN] (X1-[Orn(4R-OH,5R-OH)]T[Hyp][hTyr(3S-OH,4S-OH,3'-OSO3H)][Gln(3R-OH)][Pro(3S-OH,4S-Me)]; lactam 1-C)
Candida albicans [1]
  MIC: 0.5 µg/mL
Candida albicans [2]
  MIC: 0.03 µg/mL (≈ 0.0236 µM)
Candida albicans [3]
  MIC: 1 µg/mL
Candida albicans [4]
  MIC: 0.5 µg/mL
Candida albicans [5]
  MIC: 0.33 µg/mL (≈ 0.26 µM)
Candida albicans [6]
  MIC: 1 µg/mL (≈ 0.787 µM)
Candida albicans [7]
  MIC: 8 µg/mL
Candida albicans [8]
  MIC: 4 µg/mL (≈ 3.15 µM)
Candida albicans [9]
  MIC: 2.67 µg/mL (≈ 2.1 µM)
Candida albicans [10]
  MIC: 0.83 µg/mL (≈ 0.653 µM)
Candida albicans [11]
  MIC: 4 µg/mL
Candida albicans [12]
  MIC: 8 µg/mL
Candida albicans [13]
  MIC: 8 µg/mL
Candida albicans [14]
  MIC: 4 µg/mL
Candida albicans [15]
  MIC: 0.5 µg/mL (≈ 0.394 µM)
[16]
  IC50: 0.0188 µg/mL (≈ 0.0148 µM)
  Ki: 0.01547 µg/mL (≈ 0.0122 µM)
[17]
  IC50: 0.1836 µg/mL (≈ 0.145 µM)
  Ki: 0.1559 µg/mL (≈ 0.123 µM)
[18]
  IC50: 0.4498 µg/mL (≈ 0.354 µM)
  Ki: 1.28919 µg/mL (≈ 1.01 µM)
[19]
  IC50: 0.3755 µg/mL (≈ 0.296 µM)
  Ki: 0.48923 µg/mL (≈ 0.385 µM)
[20]
  IC50: 0.4982 µg/mL (≈ 0.392 µM)
  Ki: 0.84048 µg/mL (≈ 0.662 µM)
[21]
  IC50: 1.765 µg/mL (≈ 1.39 µM)
  Ki: 0.49383 µg/mL (≈ 0.389 µM)
Candida albicans SC5314
  Km: 125 µM
  Vmax: 6.72 nmol/min
Candida albicans [22]
  Km: 122 µM
  Vmax: 5.8 nmol/min
Candida albicans [23]
  Km: 108 µM
  Vmax: 3.57 nmol/min
Candida albicans [24]
  Km: 116 µM
  Vmax: 5.54 nmol/min
Candida albicans [25]
  Km: 25 µM
  Vmax: 1.83 nmol/min
Candida albicans [26]
  Km: 32 µM
  Vmax: 1.22 nmol/min
Candida albicans [27]
  Km: 152 µM
  Vmax: 1.95 nmol/min
Candida albicans [28]
  Km: 31 µM
  Vmax: 2.36 nmol/min
Candida albicans [29]
  Km: 91 µM
  Vmax: 3.26 nmol/min
